The text below walks through data of ChEMBL document CHEMBL2057097, “Synthesis and biological evaluation of rebeccamycin analogues modified at the imide moiety” (Bioorg Med Chem Lett, 2012).

Data set [1] has as its system A2780. Briefly: Cytotoxicity against human A2780 cells after 72 hrs by sulforhodamine B assay. Type of data set: functional, cell-based. Particulars: A2780, 72 h. The method in brief: (§1)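 Cells seeded (A2780 2000, H460 1500, GLC-4 1500 per well), incubated 24 h at 37 °C, 5% CO₂. Compounds from DMSO diluted in saline, tested over 0.001 to 10 range. 24 h exposure, two PBS washes, then 72 h in drug-free medium. Viability by SRB; IC50 from survival-versus-concentration curve against untreated control.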
(The SRB assay estimates cell density from bound dye.)

For a further data set, the system named is NCI-H460. Briefly: Cytotoxicity against human NCI-H460 cells after 72 hrs by sulforhodamine B assay. It is filed as functional, cell-based. Particulars: NCI-H460, 72 h. In outline:
as §1

The nature of data set [2]: Cytotoxicity against human GLC4 cells after 72 hrs by sulforhodamine B assay. It is filed as functional, cell-based. The conditions noted are these: GLC4, 72 h. The method in brief: as §1
A further data set relates to Mus musculus. As to the kind of experiment: Toxicity in athymic Harlan mouse xenografted with human A2780 cells assessed as mortality at 90 mg/kg, iv administered Q4D for 4 weeks. Type of data set: organism-based. On the set-up: dose 90 mg/kg, route intravenous. The conditions noted are these: in vivo, 672 h. The method in brief: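 Female athymic nude mice (6–8 weeks old, five per group) received 10 × 10⁶ A2780 cells s.c. in the right flank, suspended in 0.9% NaCl. Dosing began at tumours of about 50 mm³. The drug was dissolved in sterile water for injection, diluted in saline just before use, and given i.v. q4dx4 (twice weekly) at 10 ml/kg. Read-out was deaths out of total mice.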
On the technique in general: Xenograft models place foreign cells or tissue in a host animal.

The subject of data set [3] is A2780. As to the kind of experiment: Antitumor activity against human A2780 cells xenografted in athymic harlan mouse assessed as tumor volume inhibition at 90 mg/kg, […] Q4D for 4 weeks. Type of data set: functional. Particulars: A2780, 672 h. In outline:
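Female athymic nude mice, 6–8 weeks old, five per group, implanted s.c. in right flank with A2780 cells (10 × 10⁶ cells/flank in 0.2 ml 0.9% NaCl). Treatment began at tumours approximately 50 mm³. Compound dissolved in sterile water, diluted in saline, given i.v. q4dx4 at 10 ml/kg. Calliper length/width; TV = width² × length/2. TVI versus controls at nadir of treated group; deaths recorded.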

The subject of data set [4] is A2780. Briefly: Ratio of IC50 for edotecarin to compound IC50 for human A2780 cells after 72 hrs by sulforhodamine B assay. It is filed as functional.

Regarding `O=C1c2c(c3c4ccc(O)cc4n([C@@H]4O[C@H](CO)[C@@H](O)[C@H](O)[C@H]4O)c3c3[nH]c4cc(O)ccc4c23)C(=O)N1N1CCOCC1`, the IC50 in the data set on A2780 [1] is 54 nM; in the data set on NCI-H460, above 1000 nM; in data set [2] it was 90 nM.
On to `O=C1c2c(c3c4ccc(O)cc4n([C@@H]4O[C@H](CO)[C@@H](O)[C@H](O)[C@H]4O)c3c3[nH]c4cc(O)ccc4c23)C(=O)N1NC(CO)CO` [EDOTECARIN], for which the IC50 in the data set on A2780 [1] was determined as 6.5 nM; with NCI-H460, 193 nM; in data set [2], 0.8 nM. In the data set on Mus musculus, the Activity result is reported as “Non-toxic”. Besides, in the data set on A2780 [3], the inhibition in vivo at 90 mg/kg was 99.8%.
On to `O=C1c2c(c3c4ccc(O)cc4n([C@@H]4O[C@H](CO)[C@@H](O)[C@H](O)[C@H]4O)c3c3[nH]c4cc(O)ccc4c23)C(=O)N1NCC1COCO1` (some centres not stated), for which the IC50 in the data set on A2780 [1] is 1.7 nM; in the data set on NCI-H460, above 1000 nM; in data set [2], 0.8 nM. Besides, the “Ratio IC50” value in the data set on A2780 [4] is 3.
On to `CC[C@@]1(O)C(=O)OCc2c1cc1n(c2=O)Cc2cc3ccccc3nc2-1` [CAMPTOTHECIN], for which the IC50 amounted to 7 nM in the data set with A2780 [1], 5 nM in the data set on NCI-H460 and 10 nM in data set [2].
The like results for `O=C1c2c(c3c4ccc(O)cc4n([C@@H]4O[C@H](CO)[C@@H](O)[C@H](O)[C@H]4O)c3c3[nH]c4cc(O)ccc4c23)C(=O)N1NC1C(O)CCCC1O` (some centres not stated) were, in that order, 90 nM, above 250 nM and 101 nM.
Consider `COCC(COC)NN1C(=O)c2c(c3c4ccc(O)cc4n([C@@H]4O[C@H](CO)[C@@H](O)[C@H](O)[C@H]4O)c3c3[nH]c4cc(O)ccc4c23)C1=O`, for which the results for the 50% inhibitory concentration (IC50) (with A2780 [1]; in the data set on NCI-H460; in data set [2]) were 12.7 nM, above 125 nM and 3.8 nM, respectively.
On to `O=C1c2c(c3c4ccc(O)cc4n([C@@H]4O[C@H](CO)[C@@H](O)[C@H](O)[C@H]4O)c3c3[nH]c4cc(O)ccc4c23)C(=O)N1NC1COCOC1`, for which the IC50 with A2780 [1] was 0.7 nM; with NCI-H460, above 250 nM; in data set [2], 0.7 nM. The “Ratio IC50” value in the data set on A2780 [4] is recorded as 10. Moreover, in the data set with Mus musculus, the Activity result is “Non-toxic”. In addition, the inhibition in vivo at 90 mg/kg in the data set on A2780 [3] was found to be 99.7%.

A word on the IC50: it is the concentration that gives 50% inhibition. The term inhibition in vivo denotes the drop in the measured response relative to a control, in per cent.
